{"source": "ChEMBL document CHEMBL1125244", "about": "“4',5'-unsaturated 5'-halogenated nucleosides. Mechanism-based and competitive inhibitors of S-adenosyl-L-homocysteine hydrolase” (J Med Chem, 1991)", "key": {"[1]": {"target": "T1, Adenosylhomocysteinase (Rattus norvegicus, UniProt P10760)", "T1 sequence (P10760 whole entry)": "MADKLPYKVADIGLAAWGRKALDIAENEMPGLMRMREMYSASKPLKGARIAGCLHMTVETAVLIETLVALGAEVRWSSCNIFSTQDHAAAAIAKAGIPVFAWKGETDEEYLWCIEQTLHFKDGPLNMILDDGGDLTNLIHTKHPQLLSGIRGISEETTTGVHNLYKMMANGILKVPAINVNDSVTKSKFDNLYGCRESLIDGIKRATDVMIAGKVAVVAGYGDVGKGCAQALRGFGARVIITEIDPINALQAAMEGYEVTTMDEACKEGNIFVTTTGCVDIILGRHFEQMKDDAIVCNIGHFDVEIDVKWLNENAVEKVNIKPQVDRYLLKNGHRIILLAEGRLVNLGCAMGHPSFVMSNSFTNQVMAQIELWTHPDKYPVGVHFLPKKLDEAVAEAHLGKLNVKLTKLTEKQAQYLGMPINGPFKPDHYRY", "assay": "Competitive inhibitory activity against rat liver S-Adenosyl-homocysteine hydrolase; call rule not given here"}, "[2]": {"target": "T1, Adenosylhomocysteinase", "assay": "Activity determined in rat liver S-Adenosyl-homocysteine hydrolase and expressed as KI values; NA= not applicable"}, "[3]": {"target": "T2, Adenosylhomocysteinase (Mus musculus, UniProt P50247)", "T2 sequence (P50247 whole entry)": "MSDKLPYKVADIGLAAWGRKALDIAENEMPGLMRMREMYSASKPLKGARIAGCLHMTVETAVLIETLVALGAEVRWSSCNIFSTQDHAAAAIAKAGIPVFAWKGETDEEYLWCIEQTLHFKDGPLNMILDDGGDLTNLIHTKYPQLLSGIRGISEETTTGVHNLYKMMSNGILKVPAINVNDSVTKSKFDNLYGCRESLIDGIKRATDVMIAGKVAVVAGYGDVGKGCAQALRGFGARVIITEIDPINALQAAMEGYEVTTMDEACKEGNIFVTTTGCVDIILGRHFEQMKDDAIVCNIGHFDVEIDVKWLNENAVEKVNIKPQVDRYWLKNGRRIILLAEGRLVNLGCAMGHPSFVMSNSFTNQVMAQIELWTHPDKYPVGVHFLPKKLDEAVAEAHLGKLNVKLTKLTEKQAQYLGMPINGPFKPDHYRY", "assay": "Activity determined in mouse liver S-Adenosyl-homocysteine hydrolase and expressed as KI values; NA= not applicable"}, "[4]": {"tested_on": "Moloney murine leukemia virus", "assay": "Antiretroviral activity in the XC-plaque assay using Moloney leukemia virus (MoLV) as a model for human immunodeficiency virus (HIV).", "format": "functional, organism-based"}, "[5]": {"target": "T1, Adenosylhomocysteinase", "assay": "Activity determined in rat liver S-adenosyl-L-homocysteine hydrolase and expressed as Kinactivator values; NA= not applicable"}, "[6]": {"target": "T2, Adenosylhomocysteinase", "assay": "Activity determined in mouse liver S-adenosyl-L-homocysteine hydrolase and expressed as KI values; NA= not applicable", "procedure,_shortened": "(§1)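 Partially purified mouse liver enzyme (38–55% ammonium sulfate fraction, stored at –70 °C), assayed in the synthetic direction. The mix held […] potassium phosphate, 2 mM 2-mercaptoethanol, 0.1 mM adenosine plus [³H]adenosine, 10 mM DL-homocysteine and 1.0 μM 2-deoxycoformycin, run 10–20 min at 37 °C. [³H]SAH was separated on Cellex-P and counted. Time-dependent inactivation constants came from the Kitz–Wilson method.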"}, "[7]": {"target": "T1, Adenosylhomocysteinase", "assay": "Activity determined in rat liver S-adenosyl-L-homocysteine hydrolase and expressed as KI values; NA= not applicable"}, "[8]": {"target": "T2, Adenosylhomocysteinase", "assay": "Activity determined in mouse liver S-Adenosyl-L-homocysteine (SAH) Hydrolase and expressed as KI values; NA= not applicable", "procedure,_shortened": "as §1"}, "[9]": {"target": "T1, Adenosylhomocysteinase", "assay": "Activity determined in rat liver S-Adenosyl-L-homocysteine (SAH) Hydrolase and expressed as KI values; NA= not applicable"}, "[10]": {"target": "Adenosylhomocysteinase (Mus musculus) (UniProt P50247)", "sequence (P50247 2-432 limits assumed)": "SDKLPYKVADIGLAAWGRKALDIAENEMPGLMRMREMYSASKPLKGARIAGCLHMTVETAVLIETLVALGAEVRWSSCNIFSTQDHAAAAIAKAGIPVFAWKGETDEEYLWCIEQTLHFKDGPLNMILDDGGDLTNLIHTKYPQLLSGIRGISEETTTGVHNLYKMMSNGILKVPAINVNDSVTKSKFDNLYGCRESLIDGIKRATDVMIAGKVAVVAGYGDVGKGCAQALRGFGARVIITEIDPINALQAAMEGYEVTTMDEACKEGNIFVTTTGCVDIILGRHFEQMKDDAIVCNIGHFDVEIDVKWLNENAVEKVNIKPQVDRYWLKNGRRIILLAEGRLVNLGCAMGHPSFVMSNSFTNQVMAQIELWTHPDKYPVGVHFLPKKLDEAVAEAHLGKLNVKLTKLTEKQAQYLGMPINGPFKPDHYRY"}, "[11]": {"target": "T3, Adenosylhomocysteinase (Rattus norvegicus) (UniProt P10760)", "T3 sequence (whole entry)": "T1 sequence (P10760 whole entry)", "assay": "(§2) Activity determined in rat liver S-adenosyl-L-homocysteine hydrolase and expressed as KI values."}, "[12]": {"target": "T1, Adenosylhomocysteinase", "assay": "Time-dependent inhibitory activity against rat liver S-adenosyl-L-homocysteine hydrolase"}, "[13]": {"target": "T2, Adenosylhomocysteinase", "assay": "Activity determined in mouse liver S-adenosyl-L-homocysteine hydrolase and expressed as KI values."}, "[14]": {"target": "T1, Adenosylhomocysteinase", "assay": "Activity determined in rat liver S-adenosyl-L-homocysteine hydrolase and expressed as Kinactivator values."}, "[15]": {"target": "T1, Adenosylhomocysteinase", "assay": "as §2"}, "[16]": {"target": "T3, Adenosylhomocysteinase (Rattus norvegicus)"}}, "note": "pKi: −log10 of the molar value."}
{"smiles": "Nc1ncnc2c1ncn2[C@@H]1O/C(=C(/F)Cl)[C@@H](O)[C@H]1O", "values": [{"measurement": "pKi", "setting": "[1]", "value": 5.82}, {"measurement": "Ki", "setting": "[2]", "value": "Not Active"}, {"measurement": "Ki", "setting": "[3]", "value": "Not Active"}, {"measurement": "IC50", "setting": "[4]", "value": 0.1, "unit": "µg/mL"}]}
{"smiles": "Nc1ncnc2c1ncn2[C@@H]1O/C(=C(\\F)Cl)[C@@H](O)[C@H]1O", "values": [{"measurement": "pKi", "setting": "[5]", "value": 5.52}, {"measurement": "Ki", "setting": "[6]", "value": "Not Active"}, {"measurement": "Ki", "setting": "[7]", "value": "Not Active"}, {"measurement": "IC50", "setting": "[4]", "value": 1.3, "unit": "µg/mL"}]}
{"smiles": "Nc1ncnc2c1ncn2[C@@H]1O/C(=C\\Cl)[C@@H](O)[C@H]1O", "values": [{"measurement": "pKi", "setting": "[5]", "value": 5.80}, {"measurement": "Ki", "setting": "[6]", "value": "Not Active"}, {"measurement": "Ki", "setting": "[7]", "value": "Not Active"}, {"measurement": "IC50", "setting": "[4]", "value": 3.3, "unit": "µg/mL"}]}
{"smiles": "Nc1ncnc2c1ncn2[C@@H]1O/C(=C\\F)[C@@H](O)[C@@H]1O", "values": [{"measurement": "pKi", "setting": "[1]", "value": 4.96}, {"measurement": "Ki", "setting": "[2]", "value": "Not Active"}, {"measurement": "Ki", "setting": "[3]", "value": "Not Active"}, {"measurement": "IC50", "setting": "[4]", "value": 1.2, "unit": "µg/mL"}]}
{"smiles": "Nc1ncnc2c1ncn2[C@H]1C[C@H](O)/C(=C\\F)O1", "values": [{"measurement": "Ki", "setting": "[8]", "value": "Not Active"}, {"measurement": "Ki", "setting": "[9]", "value": "Not Active"}]}
{"smiles": "Nc1ncnc2c1ncn2[C@H]1C[C@H](O)/C(=C/F)O1", "values": [{"measurement": "pKi", "setting": "[5]", "value": 3.82}, {"measurement": "Ki", "setting": "[6]", "value": "Not Active"}, {"measurement": "Ki", "setting": "[7]", "value": "Not Active"}, {"measurement": "IC50", "setting": "[4]", "value": 10, "unit": "µg/mL"}]}
{"smiles": "Nc1ncnc2c1ncn2C1O[C@H](C(F)F)[C@@H](O)[C@H]1O", "note": "(stereo partly specified)", "values": [{"measurement": "K inact", "setting": "[10]", "value": 0.6, "unit": "min⁻¹"}, {"measurement": "K inact", "setting": "[11]", "value": 0.04, "unit": "min⁻¹"}, {"measurement": "pKi", "setting": "[12]", "value": 5.01}, {"measurement": "pKi", "setting": "[13]", "value": 5.00}, {"measurement": "IC50", "setting": "[4]", "value": 0.8, "unit": "µg/mL"}, {"measurement": "pKi", "setting": "[14]; read-out: Ki", "value": 5.01}]}
{"smiles": "Nc1ncnc2c1ncn2[C@@H]1O/C(=C/F)[C@@H](O)[C@H]1O", "values": [{"measurement": "K inact", "setting": "[10]", "value": 0.23, "unit": "min⁻¹"}, {"measurement": "pKi", "setting": "[15]", "value": 5.62}, {"measurement": "pKi", "setting": "[13]", "value": 5.98}, {"measurement": "IC50", "setting": "[4]", "value": 0.25, "unit": "µg/mL"}, {"measurement": "K inact", "setting": "[16]", "value": 0.14, "unit": "min⁻¹"}, {"measurement": "Ki", "setting": "[14]", "value": "Not Active"}]}
{"smiles": "Nc1ncnc2c1ncn2[C@@H]1O/C(=C/F)[C@@H](O)[C@@H]1O", "values": [{"measurement": "pKi", "setting": "[1]", "value": 5.49}, {"measurement": "Ki", "setting": "[2]", "value": "Not Active"}, {"measurement": "Ki", "setting": "[3]", "value": "Not Active"}, {"measurement": "IC50", "setting": "[4]", "value": 4.4, "unit": "µg/mL"}]}
{"smiles": "Nc1ncnc2c1ncn2[C@@H]1O/C(=C\\F)[C@@H](O)[C@H]1O", "values": [{"measurement": "K inact", "setting": "[10]", "value": 0.28, "unit": "min⁻¹"}, {"measurement": "pKi", "setting": "[15]", "value": 5.19}, {"measurement": "pKi", "setting": "[13]", "value": 6.26}, {"measurement": "IC50", "setting": "[4]", "value": 0.05, "unit": "µg/mL"}, {"measurement": "K inact", "setting": "[16]", "value": 0.8, "unit": "min⁻¹"}, {"measurement": "Ki", "setting": "[14]", "value": "Not Active"}]}
{"smiles": "Nc1ncnc2c1ncn2[C@@H]1O[C@H](CO)[C@@H](O)[C@@H]1O", "note": "[VIDARABINE]", "values": [{"measurement": "pKi", "setting": "[13]", "value": 4.52}, {"measurement": "IC50", "setting": "[4]", "value": 1, "unit": "µg/mL"}]}
